From ChEMBL document CHEMBL1795208 (J Med Chem, 2011) come the findings set out here.

Activity calls are given as the source filed them. The calls are words filed in the database; no cut-off is given here.

Experiment [1] deals with SK-BR-3. Nature of the experiment: Antiproliferative activity against human SKBR3 cells expressing HER2 after 72 hrs by MTS/PMS assay. The experiment is classed as functional, cell-based. Particulars: SK-BR-3, 72 h. The procedure, abridged:
(§1)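 Cells kept in Advanced DMEM/F12 (1:1) with non-essential amino acids, 2 mM L-glutamine, penicillin, streptomycin and 10% FBS at 37 °C, 5% CO2. Seeded at 2000/well, attached overnight. Compound added in DMSO across a concentration range (1% DMSO final) for 72 h. Viable cells read by MTS/PMS and normalized to 1% DMSO controls (100%). IC50 taken from separate triplicate experiments.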

The next experiment concerns MCF7. Nature of the experiment: Antiproliferative activity against human MCF7 cells expressing estrogen receptor after 72 hrs by MTS/PMS assay. In kind it is functional, cell-based. Particulars: MCF7, 72 h. The procedure, abridged: as §1
Experiment [2] relates to SK-BR-3. Nature of the experiment: Ratio of novobiocin IC50 to compound IC50 for human SKBR3 cells expressing HER2. In kind it is functional.
The target in experiment [3] is T1, Heat shock protein HSP90 (Homo sapiens) (UniProt P07900+P08238). In words: Inhibition of Hsp90 in human MCF7 cells assessed as Akt degradation at IC50 concentration after 24 hrs by Western blot analysis. In kind it is cell-based. (A western blot detects proteins with antibodies after separation by electrophoresis.)
For experiment [4], the target named is T1, Heat shock protein HSP90 (Homo sapiens). In words: Inhibition of Hsp90 in human MCF7 cells assessed as Her2 degradation at IC50 concentration after 24 hrs by Western blot analysis. In kind it is cell-based.
Experiment [5] shares this target. Nature of the experiment: Inhibition of Hsp90 in human MCF7 cells assessed as Raf1 degradation at IC50 concentration after 24 hrs by Western blot analysis. In kind it is cell-based.
The target is the same in experiment [6]. Nature of the experiment: Inhibition of Hsp90 in human MCF7 cells assessed as Her2 degradation after 24 hrs by Western blot analysis. In kind it is cell-based. The procedure, abridged: (§2)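 MCF-7 cells grown as for proliferation and treated with compound at various concentrations, GDA, or DMSO vehicle (1% DMSO final) for 24 h. Lysed in RIPA with 1 mM PMSF, 2 mM orthovanadate and protease inhibitors on ice for 1 h, then clarified at 14000g. Protein measured by BCA. 20 µg run reducing, transferred to nitrocellulose and probed with specific antibodies.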

Experiment [7] has the same target. In words: Inhibition of Hsp90 in human MCF7 cells assessed as Raf1 degradation after 24 hrs by Western blot analysis. The experiment is classed as cell-based. The procedure, abridged: as §2
Experiment [8] can be described thus: Antiproliferative activity against human androgen-independent PC3MM2 cells after 72 hrs by MTS/PMS assay. The experiment is classed as functional, cell-based. Particulars: PC3MM2, 72 h. The procedure, abridged: as §1
Experiment [9] concerns the target T1, Heat shock protein HSP90 (Homo sapiens). Nature of the experiment: Inhibition of Hsp90 in human MCF7 cells assessed as Akt degradation after 24 hrs by Western blot analysis. The experiment is classed as cell-based. The procedure, abridged:
as §2

Experiment [10] in a line: Antiproliferative activity against human MDA1986 cells after 72 hrs by MTS/PMS assay. In kind it is functional, cell-based. Particulars: MDA1986, 72 h. The procedure, abridged: as §1
Another experiment relates to SK-MEL-28. Nature of the experiment: Antiproliferative activity against human SK-MEL-28 cells after 72 hrs by MTS/PMS assay. The experiment is classed as functional, cell-based. Particulars: SK-MEL-28, 72 h. The procedure, abridged: as §1
Another experiment concerns B16-F10. In words: Antiproliferative activity against mouse B16F10 cells after 72 hrs by MTS/PMS assay. Particulars: B16-F10, 72 h. In kind it is functional, cell-based. The procedure, abridged: as §1
Experiment [11] in a line: Antiproliferative activity against human JMAR cells after 72 hrs by MTS/PMS assay. The experiment is classed as functional, cell-based. The procedure, abridged:
as §1

Experiment [12] can be described thus: Antiproliferative activity against human androgen-dependent LNCaP-LN3 cells after 72 hrs by MTS/PMS assay. Particulars: LNCaP-LN3, 72 h. In kind it is functional, cell-based. The procedure, abridged:
as §1

Take `COc1cccc(-c2cc(C(=O)Nc3cc4ccc(O[C@H]5OCC[C@@H](O)[C@H]5O)c(OC)c4oc3=O)ccc2OC)c1`: the values for the half-maximal inhibitory concentration (IC50) with SK-BR-3 [1] and in the experiment on MCF7 were 11.1 µM and 10.8 µM, respectively. Further, the “Ratio IC50” value with SK-BR-3 [2] is 500.

For the compound `COc1cccc(-c2cc(C(=O)Nc3cc4cc(OC)c(O[C@@H]5OC[C@@H]6OC(=O)O[C@H]56)c(C)c4oc3=O)ccc2OC)c1`, in the experiment on SK-BR-3 [2], the “Ratio IC50” value is recorded as 500.

For the compound `COc1cc2cc(NC(=O)c3ccc(O)c(CC=C(C)C)c3)c(=O)oc2c(C)c1OC1CCN(C)CC1`, the half-inhibitory concentration (IC50) (usually the concentration at which inhibition is half-maximal) with SK-BR-3 [1] came out at 0.42 µM; in the experiment on MCF7 it was 0.54 µM; in experiment [8] it was 2.26 µM. The inhibition result in experiment [3], in experiment [4] and in experiment [5] was “Active” in each case. The inhibition result in [6], in experiment [7] and in [9] was “Dose-dependent effect” throughout.

With `COc1cc2cc(NC(=O)c3cc4ccccc4[nH]3)c(=O)oc2c(C)c1OC1CCN(C)CC1`, the concentration for half-maximal inhibition (IC50) is 0.11 µM in the experiment on SK-BR-3 [1]; 0.52 µM in the experiment on MCF7; 1.42 µM in [10]; 1.47 µM in the experiment with SK-MEL-28; 1.19 µM in the experiment on B16-F10; 0.87 µM in experiment [8]. Moreover, the IC50 in experiment [11] came out at 1.24 µM; in experiment [12], 1.47 µM.

As for `COc1cccc(-c2cc(C(=O)Nc3cc4ccc(O[C@@H]5C[C@H](O)CO5)c(C)c4oc3=O)ccc2OC)c1`, the half-maximal inhibitory concentration (IC50) was above 100 µM in the experiment on SK-BR-3 [1]; above 100 µM with MCF7; 18.8 µM in [10]; 12.4 µM in the experiment with SK-MEL-28; 9.37 µM in the experiment with B16-F10; 26.8 µM in experiment [8]. Moreover, the concentration for half-maximal inhibition (IC50) in experiment [11] is 6.19 µM; in experiment [12] it was 4.96 µM.

With `COc1cccc(-c2cc(C(=O)Nc3cc4ccc(OCCN(C)C)c(C)c4oc3=O)ccc2OC)c1`, the IC50 with SK-BR-3 [1] was determined as 1.02 µM; in the experiment on MCF7, 1.46 µM; in [10], 17.5 µM; in the experiment on SK-MEL-28, 14.7 µM; in the experiment on B16-F10, 15.7 µM; in experiment [8] it was 4.17 µM. Besides, the concentration for half-maximal inhibition (IC50) in experiment [11] was determined as 18.4 µM; in experiment [12], 6.65 µM.

With `COc1cc2cc(NC(=O)c3ccc(OC(C)=O)c(CC=C(C)C)c3)c(=O)oc2c(C)c1OCCCN(C)C`, the results for the IC50 (in the experiment on SK-BR-3 [1]; in the experiment on MCF7; in [8]) were 0.36 µM, 0.7 µM and 1.46 µM, respectively. In addition, the inhibition result in experiment [3], in [4] and in [5] was “Active” each time. Also, the inhibition result in [6], in experiment [7] and in [9] was “Dose-dependent effect” in each case.

In the case of `COc1cccc(-c2cc(C(=O)Nc3cc4ccc(OC5CCC[C@@H](O)[C@H]5O)c(C)c4oc3=O)ccc2OC)c1` (stereo partly specified), the concentration for half-maximal inhibition (IC50) in the experiment on SK-BR-3 [1] was above 100 µM; in the experiment with MCF7, above 100 µM; in experiment [10], 17.9 µM; with SK-MEL-28, 2.94 µM; with B16-F10, 14.1 µM; in experiment [8], 4.04 µM. For the same compound, the half-maximal inhibitory concentration (IC50) in experiment [11] worked out at 13.9 µM; in [12], 1.58 µM.

For the compound `COc1cccc(-c2cc(C(=O)Nc3cc4ccc(OC5CCCN(C)C5)c(C)c4oc3=O)ccc2OC)c1` (stereo unspecified), the IC50 with SK-BR-3 [1] was found to be 2.06 µM; with MCF7 it was 5.04 µM; in experiment [10], 4.5 µM; with SK-MEL-28 it was 6.14 µM; in the experiment on B16-F10, 2.6 µM; in experiment [8], 4.23 µM. The half-inhibitory concentration (IC50) in experiment [11] turned out to be 12.6 µM; in [12] it was 1.22 µM.

Consider `COc1cccc(-c2cc(C(=O)Nc3cc4ccc(O[C@H]5OCC[C@@H](O)[C@H]5O)c(C)c4oc3=O)ccc2OC)c1`, for which the IC50 came out at 6.71 µM in the experiment with SK-BR-3 [1]; 42.6 µM in the experiment on MCF7; 3.7 µM in experiment [10]; 15.8 µM in the experiment with SK-MEL-28; 8.56 µM in the experiment on B16-F10; 12.9 µM in experiment [8]. Besides, the figures for the IC50 in [11] and in experiment [12] were 6.14 µM and 1.2 µM, respectively.

Regarding `COc1cccc(-c2cc(C(=O)Nc3cc4ccc(OC5C=CCN(C)C5)c(C)c4oc3=O)ccc2OC)c1` (stereo unspecified), the IC50 in the experiment with SK-BR-3 [1] turned out to be 2.92 µM; with MCF7, 5.29 µM; in experiment [10], 7.7 µM; with SK-MEL-28, 10.8 µM; in the experiment on B16-F10, 6.4 µM; in experiment [8] it was 1.73 µM. In addition, the IC50 was 11.4 µM in [11] and 1.22 µM in [12].

As for `COc1cccc(-c2cc(C(=O)Nc3cc4ccc(OC5CNC[C@@H](O)[C@H]5O)c(C)c4oc3=O)ccc2OC)c1` (stereo partly specified), the IC50 in the experiment on SK-BR-3 [1] stood at 2.91 µM; in the experiment on MCF7, 2.07 µM; in [10], 5.6 µM; with SK-MEL-28, 6.14 µM; with B16-F10 it was 2.8 µM; in [8], 6.33 µM. Besides, the 50% inhibitory concentration (IC50) turned out to be 5.89 µM in experiment [11] and 4.9 µM in experiment [12].

Consider `COc1cccc(-c2cc(C(=O)Nc3cc4ccc(OC5CN(C)C[C@@H](O)[C@H]5O)c(OC)c4oc3=O)ccc2OC)c1` (stereo partly specified), for which the IC50 in the experiment with SK-BR-3 [1] came out at 6.64 µM; in the experiment on MCF7, 11 µM; in experiment [10] it was 5.9 µM; in the experiment on SK-MEL-28, 5.9 µM; in the experiment with B16-F10, 6.58 µM; in experiment [8], 3.52 µM. The figures for the half-maximal inhibitory concentration (IC50) in experiment [11] and in experiment [12] were 6.7 µM and 1.5 µM, respectively.

Consider `COc1cccc(-c2cc(C(=O)Nc3cc4cc(OC)c(OC5CCCNC5)c(C)c4oc3=O)ccc2OC)c1` (stereo unspecified), for which the concentration for half-maximal inhibition (IC50) worked out at 2.27 µM in the experiment on SK-BR-3 [1]; 2.9 µM in the experiment on MCF7; 6.4 µM in experiment [10]; 7.19 µM with SK-MEL-28; 1.84 µM with B16-F10; 2.59 µM in [8]. Further, the 50% inhibitory concentration (IC50) in [11] worked out at 5.7 µM; in experiment [12] it was 3.66 µM.

Consider `COc1cccc(-c2cc(C(=O)Nc3cc4cc(OC)c(O)c(C)c4oc3=O)ccc2OC)c1`, for which the 50% inhibitory concentration (IC50) in the experiment on SK-BR-3 [1] amounted to 3.23 µM; in the experiment on MCF7, 11.7 µM; in experiment [10], 6.7 µM; in the experiment with SK-MEL-28, 12.4 µM; with B16-F10, 5.77 µM; in experiment [8], 11.2 µM. Besides, the results for the 50% inhibitory concentration (IC50) in experiment [11] and in experiment [12] were 24.6 µM and 15.8 µM, respectively.

In the case of `COc1cccc(-c2cc(C(=O)Nc3cc4cc(OC)c(OC5CNC[C@@H](O)[C@H]5O)c(C)c4oc3=O)ccc2OC)c1` (stereo partly specified), the half-maximal inhibitory concentration (IC50) in the experiment on SK-BR-3 [1] is 3.65 µM; in the experiment on MCF7 it was 3.34 µM; in experiment [10] it was 13.8 µM; in the experiment with SK-MEL-28, 13.8 µM; with B16-F10, 5.04 µM; in experiment [8], 6.84 µM. For the same compound, the half-maximal inhibitory concentration (IC50) in experiment [11] is 11.5 µM; in experiment [12], 9.45 µM.

As for `COc1cccc(-c2cc(C(=O)Nc3cc4ccc(O[C@@H]5OCCC[C@H]5O)c(C)c4oc3=O)ccc2OC)c1`, the half-maximal inhibitory concentration (IC50) was above 100 µM with SK-BR-3 [1]; above 100 µM with MCF7; 0.81 µM in experiment [10]; 1.47 µM in the experiment on SK-MEL-28; 1.01 µM in the experiment on B16-F10; 10.1 µM in experiment [8]. Moreover, the concentration for half-maximal inhibition (IC50) in experiment [11] came out at 16.1 µM; in experiment [12] it was 3.75 µM.
